In the library only some 1.3% were active in any assay of this set; here they are far more common.
PERK inhibitor = block of dimerizer-induced PERK translation repression, primary screen, PERK inhibitor project, CHO PERK-DD cells, SEAP luminescence, HTS; Eukaryotic translation initiation factor 2-alpha kinase 3 (Homo sapiens), Q9NZJ5; CHO PERK-DD fusion, SEAP luminescence translation reporter; inhibition, % at 5.6 µM; hit rate 0.17% among 220,000;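 active means inhibition above the mean inhibition of all tested compounds plus 3 SD, set separately per screening campaign, cut at about 2.9% in these data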;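 further: PERK kinase domain activated by AP20187 dimerizer at 100 nM; 0% = DMSO with dimerizer and 100% = rapamycin at 8.4 µM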
H9c2 TAG inh = inhibitors of triacylglycerol accumulation, primary screen, cell-based, uHTS, fluorescence, H9c2 | inhibition, % at 12.5 µM | hit rate 0.66% among 230,000 | H9c2 cells, Nile Red lipid (TAG) fluorescence; cells loaded with 200 µM oleic acid;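 active means pattern-corrected inhibition of lipid staining of at least 50% with the nuclear-stain viability signal not falling by more than 50%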;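 further: 0% = DMSO wells and 100% = triacsin C control wells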
PKD1 inh = inhibitors of human PKD1 kinase, biochemical, fluorescence polarization. Serine/threonine-protein kinase D1 (Homo sapiens), Q15139. PKD1 kinase fluorescence polarization assay. inhibition, % (no concentration beside the values). hit rate 0.056% among 200,000. AID 797, 2007; in the data active means inhibition above about 50%
Mdm2 ligase inh = MDM2-luciferase reporter signal enhancers, primary screen, MDM2 E3 ligase inhibitor project, cell-based, luminescence, 1536-well; E3 ubiquitin-protein ligase Mdm2 (Homo sapiens), Q00987; cell-based MDM2 ubiquitination luciferase reporter, 2 h; 0 = plate control, 100 = twice control, blank-subtracted; signal enhancement, % at 5 µM; hit rate 0.11% among 210,000;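 active means signal enhancement of 30% or more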;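 further: luminescence tracks abundance of the self-degrading MDM2-luciferase fusion protein; higher signal means inhibition of MDM2 E3 ligase activity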
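Material: stable MDM2–luciferase fusion reporter cells / Quantity: 2000 cells/well / Dosing: single 5 µM compound dose, 0.2% final DMSO / Buffer or medium: DMEM / Schedule: 4 h cell settling then 2 h compound exposure, 37 °C / Detection: luminescence with SteadyLite reagent, 15 min at room temperature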
Rad51 HR inh = human RAD51 strand exchange inhibitors, primary screen, biochemical, fluorescence | inhibition, % at 10 µM | hRad51 DNA strand exchange, fluorescence dequenching | AID 1385, 2008 | hit rate 0.085% among 200,000;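 active means inhibition above 40% at the single screening dose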;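 further: 0% = DMSO control wells and 100% = blanks with heterologous ssDNA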
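Material: human Rad51–ssDNA filaments; Probe or stimulus: labelled 47-mer dsDNA for strand exchange; Doses: single 10 µM dose; Incubation: 37 °C 15-min filament assembly, 30-min compound preincubation, 15-min exchange; Technique: FRET fluorescence dequenching, excitation 485 nm, emission 520 nm; Measure: Fluorescence-based percent inhibition, control- and blank-normalised; Benchmarks: plate control and blank wells.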
Hck-Nef inh = inhibitors of Nef-activated human Hck kinase, primary screen, biochemical, Z-Lyte FRET, 384-well, Hck-YEEI; Tyrosine-protein kinase HCK (Homo sapiens), P08631; Recombinant Hck-YEEI plus Nef, Z-Lyte FRET kinase assay; inhibition, % at 20 µM; hit rate 0.68% among 220,000;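 active means Hck-Nef kinase inhibition above about 50%, limit read from the data; inactive means inhibition below that limit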;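 further: 0% = DMSO with Hck plus Nef and 100% = Hck alone without Nef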
Target sequence (P08631 whole entry, looked up): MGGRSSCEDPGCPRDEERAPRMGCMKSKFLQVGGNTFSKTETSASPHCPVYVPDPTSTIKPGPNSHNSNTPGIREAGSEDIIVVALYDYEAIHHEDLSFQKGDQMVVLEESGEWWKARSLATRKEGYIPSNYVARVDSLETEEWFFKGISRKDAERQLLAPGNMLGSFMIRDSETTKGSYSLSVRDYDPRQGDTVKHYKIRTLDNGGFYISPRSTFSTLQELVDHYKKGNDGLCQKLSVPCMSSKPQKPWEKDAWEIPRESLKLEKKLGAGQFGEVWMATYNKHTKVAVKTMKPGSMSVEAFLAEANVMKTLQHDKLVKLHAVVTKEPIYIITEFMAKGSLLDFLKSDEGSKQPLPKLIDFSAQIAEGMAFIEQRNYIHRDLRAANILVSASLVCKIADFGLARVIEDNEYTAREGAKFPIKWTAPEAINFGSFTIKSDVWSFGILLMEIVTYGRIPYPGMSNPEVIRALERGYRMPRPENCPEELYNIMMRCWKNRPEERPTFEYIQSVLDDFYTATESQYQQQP
H9c2 TAG conf = triacylglycerol accumulation inhibitors, retest, confirmation, cell-based, single concentration, Nile Red fluorescence, H9c2 | shares compounds with H9c2 TAG inh | H9c2 lipid accumulation; cells loaded with 200 µM oleic acid | inhibition, % at 12.5 µM | hit rate 71% among 990 | AID 651629, 2012;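 active means mean inhibition across replicates of 40% or more; inactive means mean inhibition below 40%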;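 further: plate controls were DMSO only wells for no effect and Triacsin C treated wells for full effect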
* marks the source's active call; other numbers are inactive results; . = no result shown.

SMILES | PERK inhibitor | H9c2 TAG inh | PKD1 inh | Mdm2 ligase inh | Rad51 HR inh | Hck-Nef inh | H9c2 TAG conf
COCC(C)n1c(C)cc(C(=O)COC(=O)CN=C2NS(=O)(=O)c3ccccc32)c1C (stereo unspecified) | 1 | . | -10 | 0 | -16 | 4 | .
CC1(C(=O)NCc2cccs2)Cc2c(-c3ccc4c(c3)OCO4)ccnc2O1 (stereo unspecified) | . | 54* | . | . | . | . | 52*
Cc1ccc2[nH]c(-c3ccccc3)cc(=O)c2c1 | 0 | 53* | 1 | -40 | -10 | 1 | 58*
COc1ccc2nc(SCC(=O)N3CC(=O)Nc4ccccc43)c(C#N)cc2c1 | 0 | 54* | 1 | -4 | 4 | 6 | 39
O=C(NCCCCCCCN1CCCCCCC1)C(C1CCCCC1)C1CCCCC1 | . | 70* | . | . | . | . | 51*
CC1(C)CC(=O)C=C(NCCN2CCN(C(=S)NC3CCCCC3)CC2)C1 | 2 | -1 | . | -9 | 20 | 8 | .
Cc1ccc2c(c1)-c1c(cnn1CC(=O)O)CO2 | -1 | 1 | 0 | -3 | -4 | -1 | .
COc1cc(/C=C/c2ccc3cccc(OC)c3n2)c(OC(C)=O)c([N+](=O)[O-])c1 | -2 | . | 2 | -10 | -3 | -2 | .
COCCn1cnc2c(c1=O)c1nc3ccccc3nc1n2/N=C/c1ccc(OC)c(OC)c1 | -2 | 68* | . | -21 | 30 | 6 | 88*
COc1ccc(C=NCCCN2CCOCC2)cc1 | 1 | . | -12 | -12 | -14 | 0 | .
COc1cc(C#Cc2c(-c3cncn3C)n(C)c3ccc(-c4cc(OC)c(OC)c(OC)c4)cc23)cc(OC)c1 | . | 61* | . | . | . | . | 77*
CSc1nc(N(C)NC(=O)c2ccc(Cl)cc2)c2ccccc2n1 | 1 | 65* | 7 | -7 | 6 | 3 | 66*
CC(C)COc1ccc(C(=O)Nc2scc(-c3ccc(Cl)cc3Cl)c2C(N)=O)cc1 | 0 | 60* | -2 | 18 | . | 1 | 39
CCCC[C@H](CN[C@@H](CNC)[C@H](C)CC)NCCC12CCC(CC1)C2 | . | 51* | . | . | . | . | 70*
COC(=O)/C=C/c1ccccc1S(=O)(=O)N(Cc1ccccc1)Cc1ccco1 | . | 54* | . | -13 | -1 | 27 | 48*
CCCCSc1nc2ccc(Nc3nc(N4CCOCC4)nc(N4CCOCC4)n3)cc2s1 | -1 | 80* | 1 | -12 | -8 | 1 | 97*
CC(C)CC(N)c1csc(NC(=O)Nc2ccccc2Cc2ccccc2)n1 (stereo unspecified) | . | 114* | . | . | . | . | 69*
CN(C)CCCn1c(SCC(=O)Nc2nc(-c3cccc(Br)c3)cs2)nc2ccccc2c1=O | 1 | 79* | . | . | 17 | -43 | 67*
COc1cc(C#Cc2c(-c3cncn3C)n(C)c3ccc(-c4ccc5[nH]ccc5c4)cc23)cc(OC)c1 | . | 93* | . | . | . | . | 92*
C[C@H]1CC[C@@]2(O[C@H](CCO)C[C@@H](O)[C@@H]2O)O1 | 0 | -11 | -5 | . | 2 | -14 | .
CC1(C)CCCN(C(=O)c2ccc3c(c2NCCO)C(=O)c2ccccc2C3=O)C1 | 0 | . | -6 | -11 | . | 8 | .
O=C(Nc1nnc(SCc2ccc(Cl)cc2)s1)c1ccco1 | 0 | 11 | -27 | 0 | -2 | 0 | .
CC(=O)c1c(N2CCOCC2)nc2ccc(Cl)cc2c1-c1ccccc1 | 0 | 17 | . | -3 | . | -18 | .
COc1ccc(CC(N)c2csc(NC(=O)NCc3ccccc3)n2)cc1 (stereo unspecified) | . | 53* | . | . | . | . | 42*
CCC(=O)OCC(=O)N=c1sccn1Cc1ccc(C)cc1 | . | -1 | . | . | . | . | .
SMILES | PERK inhibitor | H9c2 TAG inh | PKD1 inh | Mdm2 ligase inh | Rad51 HR inh | Hck-Nef inh | H9c2 TAG conf
CC(=O)OCC(=O)[C@@]12OC3(CCCC3)O[C@@H]1C[C@H]1[C@@H]3CCC4=CC(=O)C=C[C@]4(C)[C@@]3(F)[C@@H](O)C[C@@]12C | -1 | 57* | -7 | . | 6 | -1 | 64*
COC(=O)C1=CN(Cc2ccc(OC)c(OC)c2)C=C(C(=O)OC)C1c1cccc(O)c1 | . | 7 | . | . | . | . | .
COc1ccc(CNC(=O)C[C@H]2C[C@H](C(=O)N3CCCCC3)[C@@]3(CCc4ccccc4)c4[nH]c5ccc(Cl)cc5c4CCN3C2=O)cc1OC | . | 53* | . | . | . | . | 84*
Fc1cccc(Nc2nc(-c3ccncc3)nc3ccccc23)c1 | 0 | 69* | -7 | 0 | -2 | 6 | 63*
NC(Cc1ccc(C(F)(F)F)cc1)c1csc(Nc2nncc3ccccc23)n1 (stereo unspecified) | . | 52* | . | . | . | . | 68*
CN(Cc1ccc(C(C)(C)C)cc1)C(=O)C1CCN(C(=O)Nc2ccccc2)CC1 | . | 37 | . | . | . | . | .
C=C1CCN(CC(=O)OC)S(=O)(=O)c2ccccc21 | . | 9 | . | 13 | 0 | 17 | .
O=C(CN1CCCCC1)NC(=O)NC1CCCC1 | 0 | . | -10 | -3 | -3 | 13 | .
NCCCC[C@H]1CNC(=S)N1CCCCC1CCCCC1 | 0 | -19 | -2 | . | 2 | -9 | .
Cn1c(=O)c(C(=O)COC(=O)c2cc(C3CC3)nc3ccccc23)c(N)n(Cc2ccccc2)c1=O | -1 | . | -1 | . | -8 | -2 | .
O=C(O)CSc1ncnc2scc(-c3ccccc3)c12 | 0 | 2 | . | -2 | . | 14 | .
COc1cc(C2C3=C(COC3=O)Oc3cc4c(cc32)OCO4)ccc1O (stereo unspecified) | . | 55* | . | . | . | . | 71*
CCn1c(SCC(=O)Nc2oc(C)c3c(C)n[nH]c(=O)c23)nnc1-c1ccco1 | . | -1 | . | . | . | . | .
Cc1ccc2c(c1)-c1c(cnn1CC(=O)Nc1ccccc1N1CCN(C)CC1)CO2 | 0 | 53* | -8 | -10 | 0 | 1 | 51*
COc1ccccc1NC(=O)COC(=O)C1=NN(c2ccccc2)C(=O)CC1 | . | 15 | . | . | . | . | .

Screens: PubChem BioAssay, several laboratories
